In the library only some 2.9% were active in any assay of this set; here they are far more common.
KLK7 zymogen act = activators of human kallikrein-7 zymogen; P49862; purified proKLK7, EDANS-DABCYL substrate fluorescence; 100% is mature enzyme control, 0% vehicle; activation, % at 7 µM; actives 0.9% (n = 370,000);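 active = activation above the mean of all tested compounds plus 3 SD, computed per campaign excluding outliers beyond control limits, cut at about 13% in these data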
Target sequence (P49862 whole entry, looked up): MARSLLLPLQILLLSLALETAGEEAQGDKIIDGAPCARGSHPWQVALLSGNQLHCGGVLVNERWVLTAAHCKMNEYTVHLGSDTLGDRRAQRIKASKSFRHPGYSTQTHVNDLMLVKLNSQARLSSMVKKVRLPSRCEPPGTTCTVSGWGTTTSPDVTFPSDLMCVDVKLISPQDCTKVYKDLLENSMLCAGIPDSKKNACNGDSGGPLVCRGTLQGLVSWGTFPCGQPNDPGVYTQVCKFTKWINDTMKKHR
Runt-SMMHC FRET = blocks binding of human RUNX1 Runt domain to CBFb-SMMHC; Cerulean-Runt/Venus-CBFb-SMMHC FRET ratio 530/480, 1 h; inhibition, % at 20 µM; actives 0.74% (n = 220,000); AID 1434;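 active = mean inhibition across duplicate retests at 20 µM reaching about 50%, limit read from the data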;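 note: inhibitors lower the FRET ratio by blocking Runt binding to CBFb-SMMHC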
Wee1 degr inh = human Wee1 degradation inhibition, primary screen | actives 1.2% (n = 220,000) | AID 1321 | HeLa Luc-Wee1K328M stability, luciferase luminescence; 100% = proteasome inhibitor MG132 effect | reporter increase, % at 5 µM | P30291;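 active = activation above the mean of all tested compounds plus 3 SD, set per screening run, cut at about 8.8% in these data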;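 note: cells exposed to compound for 20 h before luminescence read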
Runt-CBFb FRET = blocks binding of human RUNX1 Runt domain to CBFb | Cerulean-Runt/Venus-CBFb FRET ratio 530/480, 1 h | inhibition, % at 20 µM | actives 0.46% (n = 220,000) | AID 1496;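 active = inhibition over about 50% at 20 µM in the single-dose screen, limit read from the data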
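Buffer or medium: Tris pH 7.5 buffer with BSA. Assay system: Cerulean-labeled Runt domain protein. Amount: each fluorescent fusion protein 100 nM. Read-out basis: loss of energy transfer signal. Incubation: 1 h compound exposure, room temperature. Probe or stimulus: Venus-CBFb binding partner, 100 nM. Detection: FRET, excitation 422 nm, emission at 530 and 480 nm.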
AI-2 QS modul = modulators of Vibrio harveyi AI-2 quorum sensing system; Vibrio harveyi JMH597 AI-2 luminescence/OD600 ratio, 9 h; hits give low values; strain lacks LuxN and CqsS sensors; 0 = neutral-control median; actives 0.4% (n = 300,000); activity change, % at 7.5 µM; AID 2094; in the data active = activity change below about -75%, passing the limit was not always enough; inconclusive = no clear call, values can overlap the other calls;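 note: luminescence divided by OD600 gain over 9 h not by final OD600 alone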
RanGTP-Imp inh = inhibitors of RanGTP-importin-beta interaction, primary screen, biochemical, FRET, CFP-Ran, YFP-importin-beta, homogeneous; cell-free CFP-Ran/YFP-importin-beta FRET ratio; inhibition, % (no concentration beside the values); actives 1.1% (n = 300,000); AID 2216;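 active = more than half of the replicate wells show a fall in the fluorescence ratio signal beyond about 16%, limit read from the data, passing the limit was not always enough; inconclusive = exactly half of the replicate wells pass the set limit; inactive = fewer than half of replicates pass the limit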
KLK7 act conf = confirmation of human kallikrein-7 zymogen activators | shares compounds with KLK7 zymogen act | AID 686949 | actives 68% (n = 3,200) | purified proKLK7, EDANS-DABCYL substrate fluorescence; scaled: vehicle 0, mature enzyme 100 | activation, % at 7 µM;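 active = activation, as change over the incubation, above the mean of all tested compounds plus 3 SD, cut at about 13% in these data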
EDANS-DABCYL int = optically interferes with EDANS-DABCYL signal, flagging KLK7 hits; shares compounds with KLK7 zymogen act; EDANS-DABCYL substrate fluorescence interference, no enzyme, 4 h; solvent 0%, active enzyme control 100%; activation, % at 7 µM; actives 80% (n = 3,200); AID 686952;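 active = activation above the all-compound mean plus 3 SD, ignoring values outside control-based bounds, cut at about 4.8% in these data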;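 note: value is the 4 h activation minus the activation read at time zero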
EDANS interf = EDANS fluorescence interference in dose response, no enzyme; shares compounds with KLK7 zymogen act; EDANS-DABCYL peptide fluorescence interference; EC50, µM; actives 20% (n = 250); AID 720493;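 active = compounds that raise the fluorescence signal in this interference counterscreen, with EC50 at or below 10 µM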;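 note: intact quenched peptide substrate alone read at 355 nm excitation and 520 nm emission; signal is fluorescence gain from T0 to T4 after four hours at room temperature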
Numbers stand for hits; – = inactive; ? = inconclusive; · = not tested or not shown; + = active, no number; ! = not active in a repeat.

SMILES	KLK7 zymogen act	Runt-SMMHC FRET	Wee1 degr inh	Runt-CBFb FRET	AI-2 QS modul	RanGTP-Imp inh	KLK7 act conf	EDANS-DABCYL int	others
COCCn1c(N)c(S(=O)(=O)c2cccs2)c2nc3ccccc3nc21	56	–	–	–	–	–	24	26
CCOC(=O)c1cnn2c(C(F)(F)F)cc(-c3cn(C)nc3C)nc12	20	–	–	–	–	–	41	25	EDANS interf=–
Nc1c(C(=O)NCCN2CCOCC2)c2nc3ccccc3nc2n1-c1ccccc1	28	98	–	–	–	81	–	9.1
COc1cc2c(cc1OC)C(CCc1ccccc1)=NCC2	152	–	–	–	–	–	63	80
Cn1cccc([N+](=O)[O-])c1=O	–	·	·	·	·	·	·	·
CNc1cncc(-c2ccoc2)n1	20	·	·	·	·	·	28	30
CC(=O)N1c2ccc(S(=O)(=O)N3CCC(C(=O)N4CCN(c5ccc(Cl)cc5)CC4)CC3)cc2CC1C (configuration not stated)	–	·	·	·	–	–	·	·
O=C1NC(c2cccc(OCc3ccccc3)c2)Nc2ccccc21 (configuration not stated)	14	·	·	·	·	·	–	–
O=C1CC(=O)N2N=C(c3ccc([N+](=O)[O-])cc3)SC2=N1	–	–	–	–	–	–	·	·
COc1ccc(S(=O)(=O)Nc2cc(C)on2)cc1	–	·	·	·	–	–	·	·
CNc1cncc(-c2ccc(OCCCN(C)C)nc2)n1	51	·	·	·	·	·	59	72
Cc1ccc(C)c(-n2cc[nH]c2=S)c1	–	–	–	–	–	–	·	·
CCC(C)NC(=O)c1cc2c(=O)[nH]c3ccc(C)cc3c2s1 (configuration not stated)	35	·	·	·	–	–	–	–
CCCCc1c(C)c(C#N)c2nc3ccccc3n2c1NCCN(C)C	–	·	·	·	–	–	·	·
C[C@@H]1CN(C(=O)OC(C)(C)C)CCN1c1ccc(N2CCN(Cc3ccccc3)[C@@H](C)C2)c(C#N)c1	–	·	·	·	·	·	·	·
CCc1cc2c(=O)c(-c3ccc4c(c3)OCO4)coc2c(CN(C)C)c1O	–	·	·	·	–	–	·	·
Cc1c(Br)c([N+](=O)[O-])nn1C(C)C(=O)N1CCc2ccccc2C1 (configuration not stated)	–	·	·	·	–	–	·	·
CNc1cncc(-c2ccc(S(C)(=O)=O)cc2)n1	85	·	·	·	·	·	66	65
CCCCN(C(=O)NC(=O)Nc1cc(C)ccc1C)S(C)(=O)=O	–	–	–	–	–	–	·	·
Cc1ccc(-c2nc3cc(N)ccc3o2)cc1Br	–	·	·	·	–	–	·	·
O=C(CN1CCOc2ccccc21)NCc1ccco1	–	–	–	–	–	?	·	·
Cc1cc(C(=O)CCl)c(C)n1-c1c(C)n(C)n(-c2ccccc2)c1=O	–	–	–	–	–	–	·	·
N#Cc1nc(-c2cccs2)oc1NCCN1CCOCC1	28	–	–	–	–	–	42	39
CN(C)S(=O)(=O)c1cccc(NC(=O)COC(=O)CNC(=O)c2cccc([N+](=O)[O-])c2)c1	–	–	–	–	–	–	·	·
N=c1c(C(=O)NC2CCCC2)cc2c(=O)n3ccccc3nc2n1CCCN1CCOCC1	26	·	·	·	–	140	–	–
SMILES	KLK7 zymogen act	Runt-SMMHC FRET	Wee1 degr inh	Runt-CBFb FRET	AI-2 QS modul	RanGTP-Imp inh	KLK7 act conf	EDANS-DABCYL int	others
c1cc(-c2ccc3c(c2)CCO3)n2cnnc2c1	–	·	·	·	·	·	·	·
Cn1c(=O)c2cc(NC(=O)CCc3ccc4c(c3)OCO4)ccc2n1Cc1ccc(F)cc1	32	·	·	·	·	·	65	72
CCn1c(=N)c(S(=O)(=O)c2ccc(Cl)cc2)cc2c(=O)n3ccccc3nc21	·	·	–	·	–	–	·	·
CC(=O)Nc1nc2n(n1)C(c1ccc(F)cc1)C=C(c1ccccc1)N2 (configuration not stated)	22	–	–	–	–	–	–	–
CNc1ccc(/C=C\CCCO)cn1	16	·	·	·	·	·	15	18
O=C(NCCN1CCOCC1)c1cc2c(=O)n3ccccc3nc2n1Cc1ccccc1	41	–	–	–	–	–	81	73
Cc1ccc(-n2[nH]c(C)c(C=Nc3ccc4[nH]c(=O)[nH]c4c3)c2=O)cc1C	179	–	–	–	–	–	186	169
S=C(Nc1ccc2nsnc2c1)N1CCCCC1	–	–	–	–	·	·	·	·
COC(=O)C1=C(N)Oc2cc(C)n(CC3CCCO3)c(=O)c2C1c1ccccc1 (configuration not stated)	–	–	–	–	–	–	·	·
CSc1ccc(C2NC(=O)c3ccccc3N2)cc1 (configuration not stated)	17	·	·	·	–	–	17	13	EDANS interf=–
COc1cccc(CNC(=O)COc2cc3c(c4oc(=O)cc(C)c24)CCC(C)(C)O3)c1	–	·	·	·	–	–	·	·
COCCCNC(=O)c1cccn2c(=O)c3cc4ccccc4cc3nc12	–	–	–	–	–	–	·	·
Cc1cc(Nc2cccc(F)c2)nc(-c2ccccc2O)n1	197	–	–	–	–	–	13	–	EDANS interf=–
C#CCOc1ccc(C2C3=C(CC(C)(C)CC3=O)N(CC(=O)O)C3=C2C(=O)CC(C)(C)C3)cc1	30	·	·	·	–	162	68	80
Cc1ccc(-n2nc3ccc(N)cc3n2)cc1Cl	–	·	·	·	–	–	·	·
CC1=Nc2ccc(C)cc2/C1=C/c1c(N)n2oc(C)cc2nc1=O	48!	–	–	–	–	–	25	35
COc1ccc(-c2cc(C(=O)N(C)CC(=O)Nc3ccccc3Br)c3ccccc3n2)cc1OC	–	·	·	·	–	–	·	·
NC(=S)NNc1ccnc2cc(Cl)ccc12	16	–	–	–	–	?	20	21
Cc1nnc(SCc2cc(=O)oc3ccc4ccccc4c23)n1Cc1ccccc1	–	–	–	–	–	–	·	·
O=C(Nc1ccc(-c2cn3ccsc3n2)cc1)c1ccc(F)c(S(=O)(=O)N2CCOCC2)c1	18	–	–	–	–	–	–	6.1
O=C(O)c1cccc(NS(=O)(=O)c2ccc3c4c(cccc24)C(=O)N3)c1	–	·	·	·	–	–	·	·
COc1ccc(-c2cc(C(=O)N(C)CC(=O)Nc3ccccc3C(F)(F)F)c3ccccc3n2)cc1OC	14	·	·	·	·	·	–	9.0
CCCCN(CC)CCNC(=O)c1cc2c(=O)[nH]c3ccc(C)cc3c2s1	16	·	·	·	–	–	–	–
O=C(NCCN1CCOCC1)c1c(O)nc2ccccn2c1=O	–	·	·	·	–	–	·	·
Cc1ccc(S(=O)(=O)Nc2cc3c4c(c2)CCN4C(=O)CC3)cc1	–	·	·	·	–	–	·	·

High-throughput results (PubChem)
